This is an account of results in ChEMBL document CHEMBL1151419, “Antimicrobial effect of halocidin-derived peptide in a mouse model of Listeria infection” (Antimicrob Agents Chemother, 2007).

Values after ≈ are worked out from the molar mass of the structure shown. Active and inactive are the calls of the source. The calls are words filed in the database; no cut-off is given here. Bridge positions count the residues as written; N and C are the ends. Peptide text beside a SMILES is read from it. I, II: the chains in the order shown.

Data set [1] relates to Listeria monocytogenes. The data set can be described thus: Antimicrobial activity against Listeria monocytogenes ATCC 19111 infected in BALB/c mouse assessed as survival of mouse at 4 mg/kg, iv administered 2 hrs after bacterial challenge measured after 15 days. It counts as functional. A digest of the protocol:
(§1)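 L. monocytogenes grown 18 h at 37°C in brain heart infusion broth and frozen at –80°C; viability checked by plating. Mice infected via tail vein with 2 x 10^5 bacteria each. A single 4 mg/kg i.v. dose in 100 µl PBS was given immediately or 2 h after infection; PBS vehicle controls. Ten mice per group; survivors counted daily for 15 days.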

The subject of data set [2] is Enterococcus faecium. The data set is described as follows: Antimicrobial activity against vancomycin-resistant Enterococcus faecium CCARM 5029 after 18 hrs by broth microdilution assay. It counts as functional. To be noted: CCARM 5029, 18 h. The essentials:
(§2)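 Broth microdilution (modified CLSI). Overnight stationary-phase Mueller-Hinton broth cultures diluted to 2 x 10^5 CFU/ml final. Peptide serially twofold diluted in 0.01% acetic acid (stock series 640 down to 10 µg/ml); 11 µl added to 100 µl of bacteria. After 18 h at 37°C, MIC taken as the lowest concentration preventing visible turbidity.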
(Dilution methods test growth across graded concentrations, often in twofold steps.)

Data set [3] relates to Enterococcus faecium. The data set is described as follows: Antimicrobial activity against vancomycin-resistant Enterococcus faecium CCARM 5029 after 18 hrs by broth microdilution assay in presence of 150 mM NaCl. It counts as functional. The settings on record: CCARM 5029, 18 h. The essentials:
(§3)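 Same broth microdilution, but the medium was Mueller-Hinton broth supplemented with 150 mM NaCl. Inoculum 2 x 10^5 CFU/ml final. Peptide twofold series in 0.01% acetic acid (stocks 640 to 10 µg/ml). After 18 h at 37°C, MIC read as the lowest concentration with no visible growth.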

Data set [4] has as its system Staphylococcus aureus. The data set is described as follows: Antimicrobial activity against methicillin-resistant Staphylococcus aureus CCARM 3695 treated with supernatant containing 2 mg drug incubated for 10 mins with PBS centrifuged for 3 hrs by radial diffusion assay. It counts as functional, organism-based. The essentials:
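2 mg peptide incubated 10 min at 37°C in 2 ml PBS, either serum-free or with 50% heat-treated normal human serum. Spun 3 h at 295,000 x g, 4°C. Then 5 µl of supernatant tested by radial diffusion against mid-log MRSA (4 x 10^6 CFU/ml underlay, 3 h at 37°C, overlay, overnight); clear zones measured.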

The test system of data set [5] is Listeria monocytogenes. The data set is described as follows: Antimicrobial activity against Listeria monocytogenes ATCC 19111 infected in BALB/c mouse at 4 mg/kg, iv in presence of increasing concentration of pustulan. The arrangement: dose 4 mg/kg. It counts as functional, organism-based.
Data set [6] has as its system Staphylococcus aureus. The data set can be described thus: Antimicrobial activity against methicillin-resistant Staphylococcus aureus CCARM 3695 treated with sample containing 25 to 200 ug/ml drug incubated with PBS for 10 mins measured after 3 hrs by radial diffusion assay. It counts as functional, organism-based. A digest of the protocol: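 Serum-free radial diffusion. Peptide in PBS alone (200 µg/ml control) held 10 min at 37°C; 5 µl placed in 3-mm wells. Underlay: pH 7.4 agarose, phosphate/citrate, 0.3 mg/ml TSB, mid-log MRSA 4 x 10^6 CFU/ml. After 3 h at 37°C, TSB-agarose overlay, incubated overnight. Clear-zone diameter read to 0.1 mm (1 mm = 10 units).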

In data set [7] the test system is Listeria monocytogenes. The data set is described as follows: Antimicrobial activity against Listeria monocytogenes ATCC 19111 infected in BALB/c mouse assessed as survival of mouse at 4 mg/kg, iv administered immediately after bacterial challenge measured after 6 days. It counts as functional. The settings on record: ATCC 19111, 144 h. A digest of the protocol:
as §1

For data set [8], the system named is Listeria monocytogenes. The data set can be described thus: Antimicrobial activity against Listeria monocytogenes ATCC 19111 infected in BALB/c mouse at 4 mg/kg, iv in presence of increasing concentration of PGN. It counts as functional, organism-based. The arrangement: dose 4 mg/kg.
Data set [9] relates to Listeria monocytogenes. The data set is described as follows: Antimicrobial activity against Listeria monocytogenes ATCC 19111 infected in BALB/c mouse assessed as reduction in number of recovered CFU in liver at 100 ug, iv measured after 3 days. It counts as functional, organism-based. A digest of the protocol: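 Mice were infected i.v. with L. monocytogenes and immediately given 100 µg peptide in 100 µl PBS i.v.; PBS alone served as control. On days 1 and 3, liver and spleen were homogenized in PBS/0.1% BSA, serially diluted, and plated on TSA with 5% sheep blood. Colonies were counted after 18 h at 37°C. Three independent experiments; mean ± SD.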

Data set [10] in a line: Toxicity against human erythrocytes in assay tube containing mixture of erythrocytes/Listeria monocytogenes cells at 40 ug/ml after 30 mins. It counts as cell-based. The settings on record: erythrocyte, 0.5 h. The essentials: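 Washed mid-log L. monocytogenes (final 1 x 10^5 CFU/ml) was mixed with human blood cells (final 5 x 10^8 cells/ml) and peptide (final 40 µg/ml) in PBS at 37°C. A peptide-free control was included. At 10, 20 and 30 min, aliquots were plated on TSA and colonies counted after overnight growth. Blood cells were counted by hemocytometer under light microscopy.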

Data set [11] deals with Staphylococcus aureus. The data set can be described thus: Antimicrobial activity against methicillin-resistant Staphylococcus aureus CCARM 3695 treated with sample containing 25 to 200 ug/ml drug incubated with PBS containing 50% normal human serum for 10 mins measured after 3 hrs by radial diffusion assay. It counts as functional, organism-based. A digest of the protocol:
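Normal human serum from three donors, heat-treated 30 min at 56°C. Peptide at 25–200 µg/ml in PBS with 50% serum, held 10 min at 37°C; 5 µl placed in 3-mm wells. Underlay: 1% agarose, 9 mM phosphate, 1 mM citrate, 0.3 mg/ml TSB, pH 7.4, with 4 x 10^6 CFU/ml mid-log MRSA. After 3 h at 37°C, overlaid (1% agarose, 6% TSB), incubated overnight. Clear zones in units (1 mm = 10 units); triplicate means.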

The test system of data set [12] is Staphylococcus aureus. The data set can be described thus: Antimicrobial activity against methicillin-resistant Staphylococcus aureus CCARM 3695 after 18 hrs by broth microdilution assay. To be noted: CCARM 3695, 18 h. It counts as functional. A digest of the protocol:
as §2

In another data set the test system is Liver. The data set can be described thus: Drug penetration in BALB/c mouse liver infected with CFSE-labeled Listeria monocytogenes ATCC 19111 at 200 ug, iv by laser scanning confocal microscopy. It counts as ADME, organism-based. To be noted: in vivo. The essentials:
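Listeria was labeled with 5 µM CFSE for 20 min at 37°C in darkness and washed. Mice received 4 x 10^8 cells by tail vein, then immediately 200 µg peptide in 100 µl PBS i.v., or PBS only. Livers were taken 10 min later. Frozen 6-µm sections were stained with cross-reacting rabbit anti-18Hc antiserum (1:200) and Cy3 goat anti-rabbit IgG, then imaged by laser scanning confocal microscopy.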

Data set [13] concerns Listeria monocytogenes. The data set is described as follows: Antimicrobial activity against Listeria monocytogenes ATCC 19111 after 18 hrs by broth microdilution assay in presence of 150 mM NaCl. It counts as functional. To be noted: ATCC 19111, 18 h. A digest of the protocol: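 Bacteria were grown overnight to stationary phase in Mueller-Hinton broth at 37°C and diluted to 2 x 10^5 CFU/ml. Line 3 used MHB plus 150 mM NaCl. Peptide stock (640 µg/ml in 0.01% acetic acid) was twofold serially diluted to 10 µg/ml, and 11 µl was added per 100 µl of cells. Turbidity was read after 18 h at 37°C; MIC was the minimum concentration visibly inhibiting growth.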

The test system of data set [14] is Staphylococcus aureus. The data set can be described thus: Antimicrobial activity against methicillin-resistant Staphylococcus aureus CCARM 3695 after 18 hrs by broth microdilution assay in presence of 150 mM NaCl. To be noted: CCARM 3695, 18 h. It counts as functional. The essentials: as §3
A further data set concerns Mus musculus. The data set is described as follows: Toxicity in BALB/c mouse assessed as lethality at 4 mg/kg, iv repeated 4 times at 1-day interval measured after 2 weeks. To be noted: in vivo, 336 h. It counts as organism-based. Details: dose 4 mg/kg, route intravenous. The essentials:
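Uninfected mice (n = 10) given 4 mg/kg i.v., repeated four times at 1-day intervals. Deaths monitored for 2 weeks.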

`CC(C)C[C@H](NC(=O)CNC(=O)[C@H](Cc1cnc[nH]1)NC(=O)[C@H](Cc1cnc[nH]1)NC(=O)[C@H](CC(C)C)NC(=O)[C@H](CC(C)C)NC(=O)[C@H](C)N)C(=O)N[C@@H](CC(N)=O)C(=O)N[C@@H](CSSC[C@H](NC(=O)[C@H](CC(N)=O)NC(=O)[C@H](CC(C)C)NC(=O)CNC(=O)[C@H](Cc1cnc[nH]1)NC(=O)[C@H](Cc1cnc[nH]1)NC(=O)[C@H](CC(C)C)NC(=O)[C@H](CC(C)C)NC(=O)[C@H](C)NC(=O)[C@H](CC(N)=O)NC(=O)[C@H](CC(C)C)NC(=O)[C@H](Cc1c[nH]c2ccccc12)NC(=O)[C@@H](N)CCCCN)C(=O)N[C@@H](C)C(=O)N[C@@H](CCCCN)C(=O)NCC(=O)N[C@H](C(=O)N[C@@H](CC(C)C)C(=O)N[C@@H](C)C(=O)O)C(C)C)C(=O)N[C@@H](C)C(=O)N[C@@H](CCCCN)C(=O)NCC(=O)N[C@H](C(=O)N[C@@H](CC(C)C)C(=O)N[C@@H](C)C(=O)O)C(C)C` (I: H-KWLNALLHHGLNCAKGVLA-OH / II: H-ALLHHGLNCAKGVLA-OH; disulfide I:13-II:9): the survival at 4 mg/kg in the data set with Listeria monocytogenes [1] was found to be 50%; in the data set on Listeria monocytogenes [7], 100%. Moreover, the MIC (as a rule, the lowest concentration that inhibits growth of the organism) against Enterococcus faecium [2] came to 8 µg/mL (≈ 2.24 µM); in the data set with Enterococcus faecium [3], 8 µg/mL; with Staphylococcus aureus [12], 8 µg/mL (≈ 2.24 µM); in the data set on Listeria monocytogenes [13] it was 16 µg/mL; with Staphylococcus aureus [14], 16 µg/mL. The result in the data set with Staphylococcus aureus [4], in the data set with Listeria monocytogenes [5], in the data set on Staphylococcus aureus [6], in the data set on Listeria monocytogenes [9] and with Staphylococcus aureus [11] was Active. For the same compound, the result in the data set with Listeria monocytogenes [8] was inactive. Moreover, the figures for the Activity result (in data set [10]; in the data set with Liver; with Mus musculus) were “Non-toxic”, “Active” and “Non-toxic”, respectively.
